Experimental findings from ChEMBL document CHEMBL5131470, “Structure-activity and structure-property relationship studies of spirocyclic chromanes with antimalarial activity” (Bioorg Med Chem, 2022) are described below.

The EC50 is the concentration giving half of the maximal effect. The logD is lipophilicity at a set pH, counting ionised and neutral species. Lower therefore signals a more hydrophilic compound. A word on the solubility: it is the concentration that dissolves in the medium under given conditions. Lower therefore signals a poorly soluble substance.

Converted amounts (≈) assume the structure as drawn. Bounds are passed on as bounds.

In data set [1] the test system is Plasmodium falciparum. As to the kind of experiment: Antiplasmodial activity against artemisinin-resistant Plasmodium falciparum ARC08-022 assessed as inhibition of parasite growth incubated for 48 hrs by time zero-[3H]hypoxanthine incorporation assay. It is filed as functional, organism-based.
Data set [2] can be described thus: Selectivity index, ratio of EC50 for cytotoxicity against human HepG2 cells to EC50 for antimalarial activity against chloroquine-resistant Plasmodium falciparum Dd2. It counts as toxicity, cell-based. The conditions noted are these: read-out: Ratio EC50. The essentials:
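Human HepG2 hepatoma cells were seeded at 2,500 cells/well and grown 24 h. Serial dilutions of compound (0–40 μM) were then added for another 48 h. […] SI = EC50(HepG2)/EC50(Dd2).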

A short description of data set [3]: Octanol-water distribution coefficient, logD of the compound at pH 3 by HPLC-based analysis. It is filed as physicochemical.
The test system of data set [4] is Plasmodium falciparum. The data set is described as follows: Antimalarial activity against chloroquine-resistant Plasmodium falciparum Dd2 assessed as inhibition of parasite growth incubated for 72 hrs by SYBR green I-based DNA quantification assay. It is filed as functional, organism-based. The conditions noted are these: Dd2, 72 h.
The subject of data set [5] is Plasmodium falciparum. The data set is described as follows: Antiplasmodial activity against chloroquine-sensitive Plasmodium falciparum D6 assessed as inhibition of parasite growth incubated for 48 hrs by time zero-[3H]hypoxanthine incorporation assay. It is filed as functional, organism-based.
Data set [6] in a line: Aqueous solubility of the compound at pH 2 by HPLC analysis. It counts as physicochemical. The note with it: aqueous solution. In outline:
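Aqueous solubility was measured at pH 2.0 with an in-house HPLC assay. Values are reported as bins: ≤10 μM, 10–20 μM, 20–40 μM, 40–80 μM and ≥80 μM.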

The nature of data set [7]: Cytotoxicity against human HepG2 cells assessed as reduction in cell viability incubated for 48 hrs by MTS assay. It counts as toxicity, cell-based. In outline: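 HepG2 human hepatoma cells were seeded at 2,500 cells/well in 384-well plates and incubated 24 h. Serial compound dilutions (0–40 μM range) were added, then cells were incubated a further 48 h.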
The nature of data set [8]: Octanol-water distribution coefficient, logD of the compound at pH 7.4 by HPLC-based analysis. It is filed as physicochemical.
The nature of data set [9]: Aqueous solubility of the compound at pH 6.5. The conditions noted are these: aqueous solution.
The subject of data set [10] is Plasmodium falciparum. The data set is described as follows: Selectivity for antiplasmodial activity for chloroquine-resistant Plasmodium falciparum Dd2 over antiplasmodial activity against chloroquine-sensitive Plasmodium falciparum D6. It counts as functional.
Data set [11] relates to Plasmodium falciparum. As to the kind of experiment: Selectivity for antiplasmodial activity for chloroquine-sensitive Plasmodium falciparum 3D7 over antiplasmodial activity against artemisinin-resistant Plasmodium falciparum ARC08-022. It is filed as functional.
Data set [12] relates to Plasmodium falciparum. As to the kind of experiment: Selectivity for antiplasmodial activity for chloroquine-sensitive Plasmodium falciparum 3D7 over antiplasmodial activity against chloroquine-sensitive Plasmodium falciparum D6. It is filed as functional.
The subject of data set [13] is Plasmodium falciparum. As to the kind of experiment: Selectivity for antiplasmodial activity for chloroquine-resistant Plasmodium falciparum Dd2 over antiplasmodial activity against artemisinin-resistant Plasmodium falciparum ARC08-022. It counts as functional.

`OC1CC2(CCN(CCC3CCCCC3)CC2)Oc2c1ccc1ccccc21` (centres undefined): the EC50 amounted to 630 nM in the data set with Plasmodium falciparum [1], 500 nM with Plasmodium falciparum [4] and 500 nM in the data set with Plasmodium falciparum [5]. Further, the selectivity ratio in [2] amounted to 35.1. For the same molecule, the logD in [3] worked out at 2.97; in [8], 3.54. Moreover, the solubility in [6] came to 40 µM (≈ 15.2 µg/mL); in data set [9], 20 µM (≈ 7.59 µg/mL). In addition, in data set [7], the EC50 at 48 h is 14000 nM.
As for `OC1CC2(CCN(CCc3ccc(Cl)c(Cl)c3)CC2)Oc2c1ccc1ccccc21` (centres undefined), the EC50 was 2010 nM in the data set on Plasmodium falciparum [1], 2100 nM in the data set on Plasmodium falciparum [4] and 1320 nM with Plasmodium falciparum [5].
For `OC(CN1CCC2(CCc3ccc4ccccc4c3O2)CC1)c1ccc(F)c(F)c1` (centres undefined), the values for the half-maximal effective concentration (EC50) in the data set on Plasmodium falciparum [1], in the data set on Plasmodium falciparum [4] and in the data set with Plasmodium falciparum [5] were 970 nM, 530 nM and 310 nM, respectively. The selectivity ratio in [2] is > 10.4. For the same molecule, the log distribution coefficient (logD) in [3] is 3.05; in data set [8], 4. For the same molecule, the solubility is 40 µM (≈ 16.4 µg/mL) in [6] and ≤ 10 µM in data set [9]. Also, the 50% effective concentration (EC50) at 48 h in [7] is > 20000 nM.
Take `OC(CN1CCC2(CC1)CC(O)c1ccc3ccccc3c1O2)c1ccc(F)c(F)c1` (centres undefined): the Selectivity ratio with Plasmodium falciparum [10], with Plasmodium falciparum [11], in the data set with Plasmodium falciparum [12] and with Plasmodium falciparum [13] was 3 throughout. Besides, the EC50 in the data set on Plasmodium falciparum [1] was found to be 1810 nM; in the data set with Plasmodium falciparum [4] it was 320 nM; in the data set with Plasmodium falciparum [5], 1480 nM. For the same molecule, the selectivity ratio in data set [2] was > 53.3. For the same molecule, in [7], the EC50 at 48 h was > 20000 nM.
As for `O=C1CC2(CCN(CCc3ccc(F)c(F)c3)CC2)Oc2c1ccc1ccccc21`, the half-maximal effective concentration (EC50) is 860 nM in the data set with Plasmodium falciparum [1], > 2500 nM with Plasmodium falciparum [4] and 260 nM in the data set on Plasmodium falciparum [5]. Further, the selectivity ratio in data set [2] was found to be 4. In addition, the logD in data set [3] is recorded as 2.56; in [8], 3.81. Moreover, the solubility in data set [6] was ≥ 80 µM; in data set [9], 10 µM (≈ 4.07 µg/mL). For the same molecule, in data set [7], the EC50 at 48 h is > 20000 nM.
